According to paper PMC10925177 (bioRxiv, 2024):

Columns and labels:
G9a [1] = molecular target: T1, G9a (Homo sapiens, UniProt Q96KQ7); assay: Western blot of G9a protein levels in cancer cells; type: cell-based; conditions: 24 h, WB
T1 sequence (Q96KQ7 1-1210): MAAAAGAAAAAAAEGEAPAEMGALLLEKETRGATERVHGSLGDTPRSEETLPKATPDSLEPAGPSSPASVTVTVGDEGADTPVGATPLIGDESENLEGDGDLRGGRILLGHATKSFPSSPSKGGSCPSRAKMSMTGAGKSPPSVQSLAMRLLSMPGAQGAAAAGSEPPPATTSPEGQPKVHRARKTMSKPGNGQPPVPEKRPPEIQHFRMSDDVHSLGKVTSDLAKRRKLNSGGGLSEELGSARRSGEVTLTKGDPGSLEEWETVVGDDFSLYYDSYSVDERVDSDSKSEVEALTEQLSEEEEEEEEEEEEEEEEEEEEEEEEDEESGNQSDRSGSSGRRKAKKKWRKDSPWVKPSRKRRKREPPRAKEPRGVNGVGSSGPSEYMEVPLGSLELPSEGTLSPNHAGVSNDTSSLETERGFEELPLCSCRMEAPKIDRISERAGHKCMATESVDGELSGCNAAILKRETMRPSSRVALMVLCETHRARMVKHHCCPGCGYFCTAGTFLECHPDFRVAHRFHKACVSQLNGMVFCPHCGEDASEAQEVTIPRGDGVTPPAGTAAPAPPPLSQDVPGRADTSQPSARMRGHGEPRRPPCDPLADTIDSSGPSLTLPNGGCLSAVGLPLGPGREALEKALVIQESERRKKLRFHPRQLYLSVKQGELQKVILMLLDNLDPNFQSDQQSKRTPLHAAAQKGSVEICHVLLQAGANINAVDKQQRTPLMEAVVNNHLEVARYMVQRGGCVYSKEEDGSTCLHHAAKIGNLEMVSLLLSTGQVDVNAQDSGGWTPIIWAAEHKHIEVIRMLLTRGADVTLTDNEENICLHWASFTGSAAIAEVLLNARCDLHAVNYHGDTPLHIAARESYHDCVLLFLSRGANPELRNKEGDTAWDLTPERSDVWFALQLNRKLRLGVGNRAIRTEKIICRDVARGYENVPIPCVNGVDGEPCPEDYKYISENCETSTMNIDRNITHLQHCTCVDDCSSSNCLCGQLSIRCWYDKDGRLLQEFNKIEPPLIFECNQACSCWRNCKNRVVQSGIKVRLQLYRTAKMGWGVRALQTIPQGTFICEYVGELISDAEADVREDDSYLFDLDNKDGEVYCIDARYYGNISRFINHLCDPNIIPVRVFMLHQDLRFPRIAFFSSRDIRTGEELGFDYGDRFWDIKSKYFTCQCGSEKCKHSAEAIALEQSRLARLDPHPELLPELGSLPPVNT
In short: (§1)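 Cells (22Rv1, K562, H1299) were treated for 24 h at the indicated concentrations; 22Rv1 time courses were run at 3 μM. Cells were lysed in RIPA with protease inhibitors, and 10–30 μg of protein was resolved by SDS-PAGE and transferred to PVDF. Blots were probed overnight at 4 °C, with vinculin/β-actin as loading controls. Band intensity was normalised to DMSO, with n = 2 independent experiments (mean ± SD).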

GLP [2] = molecular target: T2, GLP (Homo sapiens, UniProt Q9H9B1); assay: Western blot of GLP protein levels in cancer cells; type: cell-based; conditions: 24 h, WB
T2 sequence (Q9H9B1 1-1298): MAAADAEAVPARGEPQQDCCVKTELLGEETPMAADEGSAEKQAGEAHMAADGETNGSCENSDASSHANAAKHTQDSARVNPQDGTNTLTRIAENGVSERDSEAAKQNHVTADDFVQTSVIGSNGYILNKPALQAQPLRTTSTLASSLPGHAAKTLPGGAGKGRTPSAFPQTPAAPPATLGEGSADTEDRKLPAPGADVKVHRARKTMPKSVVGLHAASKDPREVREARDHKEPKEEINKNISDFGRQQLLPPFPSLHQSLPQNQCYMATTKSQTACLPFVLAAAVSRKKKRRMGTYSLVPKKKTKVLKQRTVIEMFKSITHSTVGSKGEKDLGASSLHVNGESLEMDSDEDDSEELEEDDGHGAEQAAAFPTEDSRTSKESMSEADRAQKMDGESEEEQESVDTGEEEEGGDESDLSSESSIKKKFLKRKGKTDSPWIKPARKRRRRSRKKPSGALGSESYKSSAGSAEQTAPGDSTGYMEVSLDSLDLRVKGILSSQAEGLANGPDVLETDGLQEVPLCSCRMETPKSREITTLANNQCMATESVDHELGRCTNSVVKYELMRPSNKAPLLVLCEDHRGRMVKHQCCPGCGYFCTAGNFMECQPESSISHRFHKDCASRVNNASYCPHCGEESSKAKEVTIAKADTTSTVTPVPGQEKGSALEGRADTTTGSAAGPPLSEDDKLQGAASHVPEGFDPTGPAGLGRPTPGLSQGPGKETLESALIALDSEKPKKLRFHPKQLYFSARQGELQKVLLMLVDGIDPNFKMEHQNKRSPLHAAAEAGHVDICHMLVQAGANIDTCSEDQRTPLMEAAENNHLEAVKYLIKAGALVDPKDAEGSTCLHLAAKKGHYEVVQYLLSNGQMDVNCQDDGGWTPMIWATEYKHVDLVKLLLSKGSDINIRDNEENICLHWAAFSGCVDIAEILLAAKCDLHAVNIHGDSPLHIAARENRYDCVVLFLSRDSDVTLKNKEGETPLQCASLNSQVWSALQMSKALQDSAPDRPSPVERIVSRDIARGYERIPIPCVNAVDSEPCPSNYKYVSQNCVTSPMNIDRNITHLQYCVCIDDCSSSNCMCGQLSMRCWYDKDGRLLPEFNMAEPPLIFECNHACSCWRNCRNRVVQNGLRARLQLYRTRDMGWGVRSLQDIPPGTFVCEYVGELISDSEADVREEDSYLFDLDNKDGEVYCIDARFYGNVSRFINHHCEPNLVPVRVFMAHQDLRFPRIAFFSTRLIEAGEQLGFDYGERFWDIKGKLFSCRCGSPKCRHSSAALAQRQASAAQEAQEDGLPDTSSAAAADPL
In short: as §1

G9a [3] = molecular target: T1, G9a; assay: G9a radioactive methyltransferase assay; type: biochemical; conditions: indicated concentrations, duplicate (Figure 4B)
In short: (§2)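 Enzyme activity was measured with a radioisotope-based MT HotSpot methyltransferase assay run by a contract laboratory. Test compounds were run at the indicated concentrations, in duplicate. Data are mean ± SD of the two duplicate experiments.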

GLP [4] = molecular target: T2, GLP; assay: GLP radioactive methyltransferase assay; type: biochemical; conditions: indicated concentrations, duplicate (Figure 4C)
In short: as §2

K562 cells = assay: Cell viability assay; type: cell-based; conditions: 7 days treatment, WST-8 (CCK-8)
In short: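 K562 cells were grown at 37 °C in 5% CO2 and exposed to serial dilutions of the test compound for 7 days. Viability was read with CCK-8 (WST-8) as absorbance at 450 nm, with 690 nm as reference. IC50 came from curve fitting. Values are mean ± SD from four independent biological experiments.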

G9a mRNA = assay: RT-qPCR of G9a mRNA in H1299 cells; type: cell-based; conditions: 3 μM, 24 h, normalized to DMSO
In short: (§3)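 H1299 cells were treated with DMSO or test compound at 3 μM for 24 h. Total RNA was extracted and reverse-transcribed to cDNA. qPCR used gene-specific primers for G9a and GLP, and a GAPDH primer set was included.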

GLP mRNA = assay: RT-qPCR of GLP mRNA in H1299 cells; type: cell-based; conditions: 3 μM, 24 h, normalized to DMSO
In short: as §3

Structure (SMILES) | G9a degradation, in words (G9a [1]; 22Rv1 cells, 0.3 or 3 μM) | GLP degradation, in words (GLP [2]; 22Rv1 cells, 0.3 or 3 μM) | inhibition of G9a enzymatic activity (G9a [3]) | inhibition of GLP enzymatic activity (GLP [4]) | other results
COc1cc2c(NC3CCN(CCCC(=O)NCCC(=O)N[C@H](C(=O)N4C[C@H](O)C[C@H]4C(=O)NCc4ccc(-c5scnc5C)cc4)C(C)(C)C)CC3)nc(N3CCC(F)(F)CC3)nc2cc1OCCCN1CCCC1 [Compound 1, (2S,4R)-1-((S)-2-(3-(4-(4-((2-(4,4-difluoropiperidin-1-yl)-6-methoxy-7-(3-(pyrrolidin-1-yl)propoxy)quinazolin-4-yl)amino)piperidin-1-yl)butanamido)propanamido)-3,3-dimethylbutanoyl)-4-hydroxy-N-(4-(4-methylthiazol-5-yl)benzyl)pyrrolidine-2-carboxamide] | moderate | moderate | – | – | –
COc1cc2c(NC3CCN(CCCC(=O)NCCOCCC(=O)N[C@H](C(=O)N4C[C@H](O)C[C@H]4C(=O)NCc4ccc(-c5scnc5C)cc4)C(C)(C)C)CC3)nc(N3CCC(F)(F)CC3)nc2cc1OCCCN1CCCC1 [Compound 11, (2S,4R)-1-((S)-2-(3-(2-(4-(4-((2-(4,4-difluoropiperidin-1-yl)-6-methoxy-7-(3-(pyrrolidin-1-yl)propoxy)quinazolin-4-yl)amino)piperidin-1-yl)butanamido)ethoxy)propanamido)-3,3-dimethylbutanoyl)-4-hydroxy-N-(4-(4-methylthiazol-5-yl)benzyl)pyrrolidine-2-carboxamide] | did not degrade | – | – | – | –
COc1cc2c(NC3CCN(CCCC(=O)NCCOCCOCCC(=O)N[C@H](C(=O)N4C[C@H](O)C[C@H]4C(=O)NCc4ccc(-c5scnc5C)cc4)C(C)(C)C)CC3)nc(N3CCC(F)(F)CC3)nc2cc1OCCCN1CCCC1 [Compound 12, (2S,4R)-1-((S)-2-(tert-butyl)-17-(4-((2-(4,4-difluoropiperidin-1-yl)-6-methoxy-7-(3-(pyrrolidin-1-yl)propoxy)quinazolin-4-yl)amino)piperidin-1-yl)-4,14-dioxo-7,10-dioxa-3,13-diazaheptadecanoyl)-4-hydroxy-N-(4-(4-methylthiazol-5-yl)benzyl)pyrrolidine-2-carboxamide] | little or no degradation | little or no degradation | – | – | –
COc1cc2c(NC3CCN(CCCC(=O)NCCOCCOCCOCCC(=O)N[C@H](C(=O)N4C[C@H](O)C[C@H]4C(=O)NCc4ccc(-c5scnc5C)cc4)C(C)(C)C)CC3)nc(N3CCC(F)(F)CC3)nc2cc1OCCCN1CCCC1 [Compound 13, (2S,4R)-1-((S)-2-(tert-butyl)-20-(4-((2-(4,4-difluoropiperidin-1-yl)-6-methoxy-7-(3-(pyrrolidin-1-yl)propoxy)quinazolin-4-yl)amino)piperidin-1-yl)-4,17-dioxo-7,10,13-trioxa-3,16-diazaicosanoyl)-4-hydroxy-N-(4-(4-methylthiazol-5-yl)benzyl)pyrrolidine-2-carboxamide] | little or no degradation | little or no degradation | – | – | –
COc1cc2c(NC3CCN(CCCC(=O)NCCCCCCCCCCCC(=O)N[C@H](C(=O)N4C[C@@H](O)C[C@@H]4C(=O)NCc4ccc(-c5scnc5C)cc4)C(C)(C)C)CC3)nc(N3CCC(F)(F)CC3)nc2cc1OCCCN1CCCC1 [Compound 14, (2R,4S)-1-((S)-2-(12-(4-(4-((2-(4,4-difluoropiperidin-1-yl)-6-methoxy-7-(3-(pyrrolidin-1-yl)propoxy)quinazolin-4-yl)amino)piperidin-1-yl)butanamido)dodecanamido)-3,3-dimethylbutanoyl)-4-hydroxy-N-(4-(4-methylthiazol-5-yl)benzyl)pyrrolidine-2-carboxamide] | – | – | similarly inhibited | similarly inhibited | –
COc1cc2c(NC3CCN(C(C)C)CC3)nc(N3CCC(F)(F)CC3)nc2cc1OCCCN1CCCC1 [UNC0642, reference compound] | – | – | similarly inhibited | similarly inhibited | G9a degradation, in words (G9a [1]; K562 cells, 3 μM): did not degrade; GLP degradation, in words (GLP [2]; K562 cells, 3 μM): did not degrade; GI50 of cell growth inhibition (IC50 in the figure) (K562 cells): unable to suppress cell proliferation; mRNA levels of G9a (G9a mRNA): did not significantly alter; mRNA levels of GLP (GLP mRNA): did not significantly alter
